Compounds with a hit are over-represented: about 1.4% of the library has one in this group of screens.
FN deposit inh = inhibitors of fibronectin matrix deposition, primary screen, AH1F cells, Alexa488-fibronectin fluorescence, plate reader; AH1F fibroblasts, overnight; inhibition, % at 12.6 µM; actives 0.086% (n = 350,000);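 active = mean inhibition across replicates of 30% or more, regardless of how many single replicates reach that level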
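Measured by – fluorescence 485/525 nm · System – AH1F fibroblast monolayer, labelled fibronectin deposition · Amount – 10000 cells per well · Buffer or medium – serum-reduced DMEM (2% serum) · Doses – single dose, pinned · Also added – fluorescent fibronectin at 24 nM final · Schedule – 1 h cell attachment, overnight exposure to compound and label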
PDI turbidity = inhibitors of human PDI, primary screen, biochemical, turbidity, single point, plate reader; PDI insulin aggregation turbidity, A650, 90 min; inhibition, % at 10 µM; actives 0.052% (n = 350,000);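 active = mean inhibition across replicates of 30% or more, whatever share of single replicates reach that level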
Target sequence (P07237 whole entry, looked up): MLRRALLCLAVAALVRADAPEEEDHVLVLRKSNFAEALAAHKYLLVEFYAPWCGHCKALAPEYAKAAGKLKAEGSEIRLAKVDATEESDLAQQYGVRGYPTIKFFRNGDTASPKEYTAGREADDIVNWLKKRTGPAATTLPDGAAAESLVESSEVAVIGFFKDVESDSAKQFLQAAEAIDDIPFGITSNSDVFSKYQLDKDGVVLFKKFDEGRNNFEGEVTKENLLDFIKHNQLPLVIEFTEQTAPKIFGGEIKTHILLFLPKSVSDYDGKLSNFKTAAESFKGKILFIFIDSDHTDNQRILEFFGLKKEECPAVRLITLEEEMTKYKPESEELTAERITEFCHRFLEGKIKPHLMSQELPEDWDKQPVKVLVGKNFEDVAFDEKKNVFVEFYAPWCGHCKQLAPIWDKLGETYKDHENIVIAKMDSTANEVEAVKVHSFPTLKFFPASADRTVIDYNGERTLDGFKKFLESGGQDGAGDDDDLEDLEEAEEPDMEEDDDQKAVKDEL
INS-1E GSIS act = GLuc luminescence reporter in INS-1E cells, primary screen for activators of glucose-dependent secretion of insulin; INS-1E GLuc reporter insulin secretion, 2-3 h; activation, % at 16.6 µM; actives 0.61% (n = 370,000);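 active = lowest replicate activation of at least 40%, so every replicate reaches that level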
Env fusion inh = inhibitors of HIV-1 Env-driven cell-cell fusion, primary screen, HeLa-JRFL effector, CEM21 target cells, luciferase. actives 1.1% (n = 360,000). AID 651610, 2012. inhibition, % at 12.3 µM;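 active = mean replicate inhibition score of at least 50 and every replicate individually at or above 50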
ERp5 inh = inhibitors of ERp5-driven insulin aggregation, primary screen, biochemical, turbidity, absorbance 650 nm, single point; Protein disulfide-isomerase A6 (Homo sapiens), Q15084; 90 min; inhibition, % at 9.99 µM; actives 0.05% (n = 350,000); AID 651711, 2012;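 active = mean replicate inhibition above about 25%, with every replicate also reaching it, limit read from the data, passing the limit was not always enough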
Of the large screens only hits and unclear results are named; the others gave an inactive call.

Cc1cc(NC(=O)CS(=O)(=O)c2cn(Cc3cccc(C(F)(F)F)c3)c3ccccc23)no1	Env fusion inh 78
C[C@H]1CN([C@@H](C)CO)C(=O)c2cc(/C=C/c3ccccc3)cnc2O[C@H]1CN(C)S(=O)(=O)c1cn(C)cn1	none (no result: PDI turbidity)
O=C1CNC[C@H]2[C@H](c3ccc(C#CC4CCCCC4)cc3)[C@H](CO)N12	none (no result: PDI turbidity, Env fusion inh)
O=C(NC(=S)Nc1ccc(CN2CCOCC2)cc1)c1ccc(-c2cccc(Cl)c2)o1	none
Cc1ccccc1NC(=S)c1nc2ccccc2[nH]1	none (no result: INS-1E GSIS act)
O=C(Nc1ccccc1Cl)N1CCCN(c2nc(-c3ccccc3)ns2)CC1	none
COc1ccc2c(C)nc(Nc3nc(C)c(C)c(=O)[nH]3)nc2c1	Env fusion inh 66 (no result: FN deposit inh, INS-1E GSIS act, ERp5 inh)
O=C(Nc1cc(Sc2nc3ccccc3s2)cc([N+](=O)[O-])c1)c1ccccc1F	FN deposit inh 15.4 (no result: INS-1E GSIS act, ERp5 inh)
COc1ccc(S(=O)(=O)Nc2ccc3c(c2)C(=O)N([C@@H](C)CO)C[C@@H](C)[C@@H](CN(C)S(=O)(=O)c2cccs2)OCCCC[C@@H](C)O3)cc1	none (no result: PDI turbidity)
CC(C)NC(=O)N(C)C[C@H]1Oc2ncc(C#CC3CCCCC3)cc2C(=O)N([C@@H](C)CO)C[C@H]1C	none (no result: PDI turbidity, ERp5 inh)
F[B-](F)(F)COCc1ccccc1Br	INS-1E GSIS act 55.7
CCN=C1S/C(=C\c2cc(Br)c(O)c(OC)c2)C(=O)N1CC	INS-1E GSIS act 53
COc1ccc2c3c([nH]c2c1)[C@@H](CO)N(C(=O)c1ccc(F)cc1)CC31CCN(S(=O)(=O)c2cccs2)CC1	none (no result: PDI turbidity, Env fusion inh, ERp5 inh)
C[C@@H]1CN([C@H](C)CO)C(=O)c2cc(NC(=O)Cn3cnnn3)ccc2O[C@H]1CN(C)S(=O)(=O)c1ccc(F)cc1	none (no result: FN deposit inh, PDI turbidity)
Cc1nn(Cc2c(F)c(F)c(F)c(F)c2F)c(C)c1NC(=O)c1ccc(COc2ccccc2Cl)o1	Env fusion inh 66.1 (no result: ERp5 inh)
CN(C)CCNC(=O)c1cccc(-c2cc(NC=O)c3ncc(-c4cccc(C(F)(F)F)c4)n3c2)c1	INS-1E GSIS act 123.8
Cc1ccc(C(=O)Nc2cccc(C(=O)N/N=C/c3ccc(F)cc3)c2)cc1	INS-1E GSIS act 101
O=C(NCc1ccc(Cl)cc1)c1cc(=O)[nH]c2ccc(S(=O)(=O)N3CCOCC3)cc12	INS-1E GSIS act 55
COc1ccc(CN2C[C@@H](O)COC[C@@H]3O[C@@H](CC(=O)N(C)C)CC[C@H]32)cc1	none (no result: PDI turbidity)
CCc1nc2ccc(C(=O)NCCN3CCNC3=O)cn2c1N(CC)Cc1cccc(Br)c1	Env fusion inh 72
Cc1cccc(S(=O)(=O)N2CCCCN3[C@H](CO)[C@@H](c4ccc(-c5ccccc5)cc4)[C@@H]3C2)c1	none (no result: FN deposit inh, PDI turbidity, INS-1E GSIS act, Env fusion inh)
C[C@H](CO)N1C[C@H](C)[C@@H](CN(C)C(=O)Nc2ccc3c(c2)OCO3)Oc2ccc(NS(=O)(=O)c3cccs3)cc2C1=O	none (no result: PDI turbidity, Env fusion inh)
CSc1ccc(/C=N/n2c(C3CCCCC3)n[nH]c2=S)cc1	none
CN1CCCC(OC(=O)c2ccc(C#N)cc2)C1 (stereo not given)	INS-1E GSIS act 57.4
COc1ccc(-c2nnc3sc(-c4ccco4)nn23)cc1OC	INS-1E GSIS act 59 (no result: ERp5 inh)
COc1ccc(NC(=O)Nc2ccc3c(c2)C(=O)N([C@H](C)CO)C[C@H](C)[C@@H](CN(C)C)OCCCC[C@H](C)O3)cc1	none (no result: FN deposit inh, PDI turbidity)
Cc1cc2c3c(c1)C1(C(=O)N3C(C)(C)CC2C)C(C#N)=C(N)Oc2n[nH]c(C)c21 (stereo not given)	PDI turbidity 38 (no result: ERp5 inh)
COC(=O)C1=C(C)N(Cc2ccccc2C(F)(F)F)C(=NCc2ccc(C(F)(F)F)cc2)NC1c1ccc(Cl)cc1 (stereo not given)	none (no result: PDI turbidity)
CCN(CC)S(=O)(=O)c1cccc(C(=O)NC(C(=O)NCCc2ccccn2)C(C)C)c1 (stereo not given)	none (no result: INS-1E GSIS act)
COc1cccc(S(=O)(=O)N(C)C[C@@H]2Oc3ncc(C#CC(C)(C)O)cc3C(=O)N([C@H](C)CO)C[C@@H]2C)c1	none (no result: FN deposit inh, PDI turbidity)
CC(C)C[C@@]12C(=O)N(c3cccc(Br)c3)C(=O)N1[C@H](c1ccc(F)cc1)[C@@H]1C(=O)N(C3CCCCC3)C(=O)[C@@H]12	Env fusion inh 103.8 (no result: INS-1E GSIS act)
COc1ccc2nc(Nc3nc(CSc4nc5ccccc5[nH]4)cc(=O)[nH]3)nc(C)c2c1	Env fusion inh 86
Cc1cccc(C(=O)NNC(=O)c2ccc(-c3ccccc3)cc2)c1	INS-1E GSIS act 99 (no result: FN deposit inh, Env fusion inh, ERp5 inh)
CC(C)c1cn([C@H]2C[C@@H]3O[C@H](CO)CC[C@@H]3O[C@@H]2CCc2ccc(-c3ccccc3)cc2)nn1	none (no result: FN deposit inh, PDI turbidity, INS-1E GSIS act, Env fusion inh)
CN(C(=O)c1ccc2c(c1)OCO2)C1(C(=O)NC2CCCC2)CCCCC1	none (no result: INS-1E GSIS act, ERp5 inh)
Cc1nn(Cc2c(F)c(F)c(F)c(F)c2F)c(C)c1NC(=O)c1ccc(COc2ccccc2Cl)cc1	none (no result: ERp5 inh)
O=C1C=CC(=O)N1Cc1ccncc1	none
O=C(Cc1cccs1)N(Cc1ccco1)C1(C(=O)NC2CCCCC2)CCCCC1	Env fusion inh 73.1 (no result: INS-1E GSIS act, ERp5 inh)
CCC(=NC(C)c1ccccc1)c1c(O)n(C)c(=O)n(C)c1=O (stereo not given)	Env fusion inh 60.2 (no result: FN deposit inh, INS-1E GSIS act, ERp5 inh)
NC(=O)CC(NC(=O)c1ccccc1)c1ccc(N2CCC(Cc3ccccc3)CC2)c([N+](=O)[O-])c1 (stereo not given)	Env fusion inh 86.5
C[C@H](CO)N1C[C@H](C)[C@@H](CN(C)C(=O)Nc2cccc3ccccc23)Oc2ccc(NC(=O)Cc3cn(C)c4ccccc34)cc2C1=O	none (no result: FN deposit inh, PDI turbidity, Env fusion inh)
Cc1nn(Cc2c(F)c(F)c(F)c(F)c2F)c(C)c1NC(=O)c1ccc(COc2ccc(F)cc2)o1	Env fusion inh 67.1 (no result: ERp5 inh)
O=C(c1ccc2c(c1)OCO2)N(CC1CCCO1)C1(C(=O)NC2CCCCC2)CCCCC1 (stereo not given)	Env fusion inh 135.0 (no result: INS-1E GSIS act, ERp5 inh)
COC(=O)C1=C(C(=O)OC)[C@]2([C@H]3CCCCN[C@@H](Cc4ccccc4)C(=O)N3Cc3ccccc3)C=C[C@H]1O2	Env fusion inh 65
O=c1c(OC2OC(CO)C(O)C(O)C2OC2OC(CO)C(O)C(O)C2O)c(-c2ccc(O)cc2)oc2cc(O)cc(O)c12 (stereo not given)	none (no result: FN deposit inh, PDI turbidity, Env fusion inh)
C[C@H]1CCCCO[C@H](CN(C)C(=O)c2ccncc2)[C@@H](C)CN([C@@H](C)CO)C(=O)c2cc(NS(=O)(=O)c3ccccc3)ccc2O1	none (no result: FN deposit inh, PDI turbidity)
CC(=O)c1ccc(N2CCN(C(=O)c3cc4c(-c5ccccc5F)nn(C)c4s3)CC2)cc1	Env fusion inh 65.6 (no result: PDI turbidity)
O=C(/C=C/C(Cl)(Cl)Cl)Nc1ccc(Cl)cc1	INS-1E GSIS act 170.5
c1ccc(CCn2cccc2)nc1	Env fusion inh 59.2 (no result: FN deposit inh)
COC(=O)C[C@@H]1CC[C@H]2[C@@H](COc3ccc(NC(=O)c4ccccc4OC)cc3C(=O)N2C)O1	none (no result: PDI turbidity, ERp5 inh)
CCCCNc1cccc2c1S(=O)(=O)N(CCCC)CC(COCc1ccccc1)O2 (stereo not given)	Env fusion inh 61
CCS(=O)(=O)c1ncc(Cl)c(C(=O)Nc2ccccc2OC)n1	none
CCOc1ccc(NC2c3ccccc3C(=O)N2Cc2ccc3c(c2)OCO3)cc1 (stereo not given)	none (no result: PDI turbidity, INS-1E GSIS act)
CCCCN1CC(COCc2ccccc2)Oc2cccc(NCc3ccc(OC)cc3)c2S1(=O)=O (stereo not given)	none
O=[N+]([O-])c1cccc(-c2nnc3ccc4ccccc4n23)c1	INS-1E GSIS act 55.1 (no result: Env fusion inh, ERp5 inh)
COCCn1c(=O)[nH]c2cc(C(=O)Nc3cc(OC)c(OC)c(OC)c3)ccc2c1=O	INS-1E GSIS act 47
CCOC(=O)Nc1ccc2c(c1)N(C(=O)CCN1CCN(C)CC1)c1ccccc1S2	none (no result: FN deposit inh, INS-1E GSIS act, Env fusion inh, ERp5 inh)
Cc1ccc(S(=O)(=O)Nc2cccc3c2O[C@H](CN(C)C(=O)NC(C)C)[C@@H](C)CN([C@@H](C)CO)C3=O)cc1	none (no result: FN deposit inh, PDI turbidity, Env fusion inh)

Screening data deposited in PubChem by Broad Institute.
